# Only some compounds are listed: those with a hit (about 3.7% of all), similar ones and a draw of the others.
# KCNQ1 block: human KCNQ1 channel inhibition. P51787. CHO-K1 KCNQ1, FluxOR thallium flux fluorescence; hits give high values. B-score at 10 µM. 310,000 tested, 1.3% active. AID 2642;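 active = compounds whose thallium flux B-score, printed positive for inhibition, exceeds three library SD while starting fluorescence stays within three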;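 also: channel opened by potassium depolarization with thallium stimulus after 20 min compound exposure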
# KCNK3 block: human KCNK3 channel inhibition, primary screen; O14649; CHO-KCNK3 thallium flux, FluxOR fluorescence; hits give low values; B-score at 10 µM; 340,000 tested, 0.84% active; AID 602410;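 active = B-score under library mean minus 4 SD, starting fluorescence ratio at most library mean plus 5 SD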;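 also: more negative B-score means stronger inhibition of thallium flux through KCNK3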
# KCNQ1 act: potentiates or activates the human KCNQ1 potassium channel; AID 2648; P51787; CHO-K1 KCNQ1, thallium flux FluxOR fluorescence; hits give high values; B-score at 10 µM; 310,000 tested, 0.35% active;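 active = fluorescence ratio B-score, a plate-corrected score, at least three library SD, with initial intensity B-score within 5 SD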
#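 Test system: CHO-K1 cells stably expressing KCNQ1 / Medium: assay buffer / Also added: depolarizing K+/Tl+ stimulus, K2SO4 and Tl2SO4 each 12.5 mM in 5x stock / Incubation: 90 min dye loading and 20 min compound exposure, both at room temperature / Signal: thallium influx via FluxOR fluorescence, kinetic imaging / Evaluation: B score of baseline-normalized fluorescence ratio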
# KCNK9 inh: human KCNK9 channel inhibition; AID 488922; 310,000 tested, 1.2% active; HEK293 KCNK9, FluxOR thallium flux fluorescence; hits give low values; Q9NPC2; B-score at 10 µM;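 active = ratio B-score over 3 SD below the library mean, with starting fluorescence within 5 SD of its mean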;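 also: negative B-score means less thallium flux so channel inhibition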
# hERG rescue: compounds protecting human hERG from proarrhythmic drug block; 310,000 tested, 0.51% active; Q12809; AID 1511; CHO-hERG, FluxOR thallium flux, dofetilide IC70 present; activation (rescue from dofetilide block), less the hit threshold, % at 10 µM;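 active = activation above the mean of controls blocked by dofetilide plus 5 SD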;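 also: thallium influx through hERG after potassium depolarization seen as dye fluorescence rise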
# Kir21 inh: inhibitors of mouse Kir2.1 inward-rectifier potassium channel; P35561; HEK293-Kir2.1, FluxOR thallium flux fluorescence; hits give low values; B-score at 10 µM; 310,000 tested, 0.85% active; AID 1672;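 active = fluorescence ratio B-score at or below minus 3 SD of library scores, with starting-brightness B-score within 2 SD, cut at about -4.2 in these data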;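 also: channel flux triggered by added potassium and thallium sulfate stimulus; B-score of peak minus minimum fluorescence over baseline after thallium stimulus; more negative B-score means stronger Kir2.1 block with less thallium influx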
# KCNQ1 inh valid: reconfirmed blocker of the human KCNQ1 potassium channel | 1,600 tested, 93% active | shares compounds with KCNQ1 block | inhibition, % at 10 µM | KCNQ1 cell line, FluxOR thallium flux fluorescence;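 active = primary screen active, with duplicate mean exceeding buffer control mean plus 3 SD of buffer wells, cut at about 28% in these data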;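 also: 0% = buffer control ratio and 100% = XE991 inhibitor control ratio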
# CHO KCNQ1 ctr: activity in parental CHO cells lacking KCNQ1; shares compounds with KCNQ1 block; parental CHO-K1, FluxOR thallium flux fluorescence ratio; hits give low values; zero means no signal rise above baseline; fluorescence ratio (Tl flux) at 10 µM; 1,600 tested, 21% active; AID 588366;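 active = mean of duplicate thallium-flux fluorescence ratios in parental host cells more than 5 SD below the buffer control mean, cut at about 0.38 in these data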;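 also: ratio is peak minus minimum fluorescence divided by baseline fluorescence; actives read low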
# KCNQ1 ephys val: blocks human KCNQ1 current in automated patch clamp; calls only at 10 µM; 490 tested, 20% active; KCNQ1-CHO cells; AID 624120; shares compounds with KCNQ1 block;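 active = KCNQ1 current drop exceeding 3 SD of negative control wells, seen in both duplicate runs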;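 also: steady state current during a 2 s step from -80 to +40 mV; negative values mean current inhibition and positive values mean potentiation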
# KCNQ2 inh: rat KCNQ2 inhibition in KCNQ1 inhibitor specificity screen; shares compounds with KCNQ1 block; KCNQ2 cells, FluxOR thallium flux fluorescence; inhibition, % at 10 µM; 1,600 tested, 71% active; AID 651746;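 active = mean percent inhibition of the KCNQ2 thallium signal more than 5 SD above the buffer-only control wells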;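 also: KCNQ2 expressed in CHO cells; 0% = buffer control wells and 100% = XE-991 inhibitor control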
# Target sequence (O88943 whole entry, looked up): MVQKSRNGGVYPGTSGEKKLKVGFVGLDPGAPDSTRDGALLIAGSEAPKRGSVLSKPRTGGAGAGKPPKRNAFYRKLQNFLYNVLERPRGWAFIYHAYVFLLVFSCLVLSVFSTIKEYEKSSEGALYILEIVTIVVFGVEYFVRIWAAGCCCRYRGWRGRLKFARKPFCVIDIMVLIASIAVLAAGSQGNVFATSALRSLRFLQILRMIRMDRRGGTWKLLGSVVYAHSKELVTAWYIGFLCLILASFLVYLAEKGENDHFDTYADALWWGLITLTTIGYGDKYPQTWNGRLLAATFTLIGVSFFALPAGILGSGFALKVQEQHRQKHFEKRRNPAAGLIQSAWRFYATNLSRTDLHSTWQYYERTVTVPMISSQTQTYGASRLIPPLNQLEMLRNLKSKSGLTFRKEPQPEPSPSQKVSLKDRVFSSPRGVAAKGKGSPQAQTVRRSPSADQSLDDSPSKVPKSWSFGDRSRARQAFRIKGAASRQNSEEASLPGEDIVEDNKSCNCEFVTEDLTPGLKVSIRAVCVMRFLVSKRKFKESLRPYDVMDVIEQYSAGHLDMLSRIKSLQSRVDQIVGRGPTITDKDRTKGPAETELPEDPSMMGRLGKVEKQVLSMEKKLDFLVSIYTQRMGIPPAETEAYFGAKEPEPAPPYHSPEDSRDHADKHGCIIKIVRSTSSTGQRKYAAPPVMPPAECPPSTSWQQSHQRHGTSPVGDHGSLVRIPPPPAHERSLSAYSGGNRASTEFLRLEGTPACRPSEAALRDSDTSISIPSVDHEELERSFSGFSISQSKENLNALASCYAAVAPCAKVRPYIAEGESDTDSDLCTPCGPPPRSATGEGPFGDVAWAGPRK
# KCNQ1-KCNE1 inh: selectivity of KCNQ1 inhibitors: inhibition of human KCNQ1/KCNE1 channel. 1,600 tested, 77% active. shares compounds with KCNQ1 block. inhibition, % at 10 µM. AID 652147. KCNQ1/KCNE1 cells, FluxOR thallium flux fluorescence;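 active = mean percent inhibition of duplicate wells above the buffer-only control mean plus 3 SD of those controls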;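 also: 0% = buffer only wells and 100% = XE-991 inhibitor control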
# KCNK9 block conf: confirmation of human KCNK9 potassium channel inhibitors; 4,900 tested, 43% active; inhibition, % at 10 µM; HEK293 KCNK9 cells, FluxOR thallium flux fluorescence; shares compounds with KCNK9 inh; AID 492992;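 active = thallium signal inhibited by more than 5 SD of the compound-free buffer control wells, on both duplicate plates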;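 also: 0% = assay buffer control wells without compound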
# Kir21 sel: mouse Kir2.1 off-target activity of KCNK9 modulators; shares compounds with KCNK9 inh; 4,900 tested, 4% active; AID 492993; inhibition, % at 10 µM; Kir2.1 cells, FluxOR thallium flux fluorescence;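 active = thallium signal drop more than 5 SD beyond the mean of the no-compound control wells, seen in both duplicate plates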;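 also: signal is fluorescence rise after thallium addition divided by baseline fluorescence; plate controls were assay buffer only for no effect and full block by chlorpromazine control for full effect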
# KCNK9 uninduced: second check of KCNK9 modulator effects in non-induced HEK293 cells; shares compounds with KCNK9 inh; 4,900 tested, 40% active; AID 492997; inhibition, % at 10 µM; FluxOR thallium flux;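 active = thallium signal drop beyond 5 SD of the untreated control mean, on both duplicate plates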;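 also: plate controls were buffer only IC0 wells for no effect and SID17386958 at its maximal inhibitory level for full effect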
# KCNK3 confirm: confirmation of human KCNK3 two-pore domain potassium channel inhibitors; shares compounds with KCNK3 block; CHO-KCNK3 thallium flux, FluxOR fluorescence; 0% buffer, 100% carvedilol maximal block; ratio percent of control, % at 10 µM; 2,400 tested, 99% active;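 active = ratio percent of control, averaged over triplicates, above buffer control mean plus 5 SD, cut at about 64% in these data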;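 also: ratio is the fluorescence rise from min to max over baseline after thallium stimulus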
# KCNK3 noninduced: activity in cells without induced KCNK3 expression. thallium flux ratio (lower = more inhibition) at 10 µM. shares compounds with KCNK3 block. 2,400 tested, 40% active. non-induced KCNK3 parental cells, FluxOR thallium flux; hits give low values;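 active = thallium flux ratio, averaged over three wells, more than 5 SD below the buffer control mean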;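 also: host cells are CHO cells without KCNK3 induction; ratio is peak minus trough fluorescence over baseline then normalized to buffer controls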
# * marks the source's active call; other numbers are inactive results; i = inactive; . = not tested or not shown; + = active, no number.
SMILES,KCNQ1 block,KCNK3 block,KCNQ1 act,KCNK9 inh,hERG rescue,Kir21 inh,KCNQ1 inh valid,CHO KCNQ1 ctr,KCNQ2 inh,KCNQ1-KCNE1 inh,KCNK3 confirm,KCNK3 noninduced,others
COc1ccc(NS(=O)(=O)c2cccc(C(=O)NN=C(C)c3ccco3)c2)cc1,.,i,.,.,.,.,.,.,.,.,.,.,
Clc1ccc(-c2nnc(CCc3ccccc3)o2)c(Cl)c1,i,i,i,i,-3,1.6,.,.,.,.,.,.,KCNK9 block conf=i;Kir21 sel=i;KCNK9 uninduced=i
Cn1nc(N)nc1N1CCN(c2ccc(F)cc2)CC1,i,i,i,i,-1,0.81,.,.,.,.,.,.,
Cc1cc(C)c(C#N)c(SCSCc2ccccc2)n1,6*,-9.7*,i,i,-18,-0.67,86*,0.38*,110%*,125%*,107*,i,
Cc1cc(SCC(=O)c2ccc(O)c(O)c2)nc2ccccc12,9*,-9.4*,i,i,-17,-1,100*,0.47,i,116%*,120*,0.14*,KCNQ1 ephys val=i
CC(C(=O)NCC1CCCCC1)N(C)Cc1ccc(Br)cc1 (stereo unspecified),8*,-15*,i,i,-7,-0.06,69*,0.39,92%*,66%*,121*,0.16*,
CC(C)=CCc1c(O)cc(O)c2c1OC(c1ccc(O)cc1)CC2=O (stereo unspecified),9*,-15*,i,-12*,-10,-6.4*,130*,0.35*,108%*,+,139*,0.11*,KCNK9 block conf=48%*;Kir21 sel=i;KCNK9 uninduced=i
O=C(COC(=O)Cn1cc(C(F)(F)F)ccc1=O)NCc1ccccc1,.,i,.,.,.,.,.,.,.,.,.,.,
CCOc1ccc(CCNC(=O)COC(=O)c2cccc(S(=O)(=O)N3CCOCC3)c2)cc1OCC,i,i,i,i,-14,0.51,.,.,.,.,.,.,
Cc1ccc(C(=O)NCc2ccc(N3CCN(C(=O)OC(C)(C)C)CC3)cc2)cc1,i,i,i,i,-16,-0.82,.,.,.,.,.,.,KCNK9 block conf=i;Kir21 sel=i;KCNK9 uninduced=i
O=C(COc1ccc(F)cc1)N(Cc1ccco1)C1CCS(=O)(=O)C1 (stereo unspecified),i,i,i,i,-11,-0.01,.,.,.,.,.,.,
O=[N+]([O-])c1ccc(O)c(/C=N/NC(=S)Nc2ccc(Cl)cc2Cl)c1,i,i,i,i,-8,0.68,.,.,.,.,.,.,KCNK9 block conf=i;Kir21 sel=i;KCNK9 uninduced=i
COc1ccc(C(=O)Nc2cc(C(=O)c3ccccc3)c(C)oc2=O)cc1,i,i,i,i,-7,-0.27,.,.,.,.,.,.,
Cn1ncc2c(N3CCN(c4ccccc4F)CC3)ncnc21,i,i,i,i,-4,-0.1,.,.,.,.,.,.,
CCCCNC(=S)N1CCn2cccc2C1c1ccc(F)cc1 (stereo unspecified),6*,-9.7*,i,-14*,-23,0.33,92*,0.42,81%*,70%*,134*,0.15*,KCNQ1 ephys val=i;KCNK9 block conf=56%*;Kir21 sel=i;KCNK9 uninduced=41%*
Cc1ccc(NC2CCCN(C(=O)c3cccs3)C2)cc1C (stereo unspecified),i,i,i,i,-11,-2.2,.,.,.,.,.,.,KCNK9 block conf=i;Kir21 sel=i;KCNK9 uninduced=i
O=C(NC1CCCC1)c1ccc2c(c1)N(Cc1ccc(F)cc1)CCS2,9*,-9.3*,i,-14*,-12,-1.4,76*,0.39,98%*,90%*,96*,i,KCNK9 block conf=74%*;Kir21 sel=i;KCNK9 uninduced=42%*
O=[N+]([O-])c1ccc(SCc2ccco2)cc1N1CCOCC1,i,i,i,i,0,-2.8,.,.,.,.,.,.,KCNK9 block conf=i;Kir21 sel=i;KCNK9 uninduced=i
COc1ccc2nc3c(cc2c1)c(NC(=O)c1cccs1)nn3CC(C)C,6*,-9.8*,i,-9*,-14,0.98,144*,0.29*,127%*,+,94*,0.15*,KCNK9 block conf=i;Kir21 sel=i;KCNK9 uninduced=i
c1ccc(-c2cc(-c3nc4ccccc4[nH]3)c3ccccc3n2)cc1,8*,-10*,i,-7.6*,-38,-0.14,149*,0.25*,122%*,+,143*,0.13*,
Cc1csc2c(N3CCN(C(=O)c4ccc(C(C)(C)C)cc4)CC3)ncnc12,9*,-9.8*,i,i,-21,0.09,138*,0.3*,137%*,170%*,130*,i,
O=c1c2c3c(sc2nc(NCCO)n1Cc1ccco1)CCCCC3,i,i,i,i,-2,-0.14,.,.,.,.,.,.,
CC1C(=O)N(Cc2ccccc2F)c2ccccc2N1C(=O)c1c(F)cccc1F (stereo unspecified),15*,-9*,i,-7.7*,-19,0.01,58*,0.44,78%*,50%*,87*,i,
Cc1cccc2nc(-c3cccnc3)c(NCCC(C)C)n12,11*,-10*,i,-9.1*,4.9*,-0.64,139*,0.37*,119%*,157%*,141*,0.13*,KCNK9 block conf=37%*;Kir21 sel=i;KCNK9 uninduced=36%*
N#C/C(C(=O)Nc1ccc(Cl)cc1)=C(/S)Nc1ccccc1,i,i,i,i,-3,-0.55,.,.,.,.,.,.,KCNK9 block conf=i;Kir21 sel=i;KCNK9 uninduced=i
CCc1nc(N2CCN(Cc3ccc4c(c3)OCO4)CC2)c2oc3ccccc3c2n1,9*,-9*,i,i,-17,-0.69,128*,0.41,105%*,179%*,109*,0.14*,KCNQ1 ephys val=i
